ChEMBL document CHEMBL4680121, “Development of (4-methoxyphenyl)-1H-tetrazol-5-amine regioisomers as a new class of selective antitubercular agents” (Eur J Med Chem, 2020)

Experiments:
Assay type in all cases: functional
[1] = system: Mycobacterium tuberculosis; assay: Antitubercular activity against INH-resistant Mycobacterium tuberculosis Spec.800 assessed as streptomycin MIC incubated for 14 days in presence of streptomycin by MABA method; conditions: Mycobacterium tuberculosis, 800, 336 h; time 14 day
Summary of the method: (§1)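 In Middlebrook 7H9 with 10% OADC, the reference drug (INH, RMP, SM or EMB) at 1 to 1/32 of its MIC alone was mixed with the test derivative fixed at 1/2 its MIC. 4 ml samples were inoculated with McFarland 1 suspension and incubated 14 days at 37 °C. MIC is the lowest drug concentration in combination that inhibited growth.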

[2] = system: Mycobacterium tuberculosis; assay: Antitubercular activity against INH-resistant Mycobacterium tuberculosis Spec.800 harboring InhA promoter mutation assessed as fractional inhibitory concentration index in presence of 1/2 x MIC isoniazid incubated for 14 days by MABA method; conditions: time 14 day
Summary of the method: (§2)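 Interaction analysis in Middlebrook 7H9 with 10% OADC. Combination MICs came from mixing the derivative (1 to 1/32 MIC) with the reference drug at 1/2 MIC, and the reverse, after 14 days at 37 °C with McFarland 1 inoculum. FICI was calculated from the combination MIC values and the MICs alone.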

[3] = system: Mycobacterium tuberculosis; assay: Potentiation of isoniazid-induced antimycobacterial activity against INH-resistant Mycobacterium tuberculosis Spec.800 harboring InhA promoter mutation assessed as fold decrease in isoniazid MIC at 1/2X MIC incubated for 14 days in presence of isoniazid by MABA method; conditions: time 14 day
Summary of the method: (§3)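 Combination assay in Middlebrook 7H9 broth with 10% OADC. The reference drug (INH, RMP, SM or EMB) was varied from 1 to 1/32 of its MIC, and the test derivative was fixed at 1/2 its own MIC. Single-agent MICs were determined first by MABA. Inoculum was 1 McFarland, with 14 days of incubation at 37 °C. The endpoint was the lowest reference-drug concentration that inhibited growth.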

[4] = system: Mycobacterium tuberculosis; assay: Antitubercular activity against INH-resistant Mycobacterium tuberculosis Spec.800 assessed as reduction in bacterial growth incubated for 14 days in presence of 1/2 x MIC streptomycin by MABA method; conditions: Mycobacterium tuberculosis, 800, 336 h; time 14 day
Summary of the method: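 Checkerboard-type combination in Middlebrook 7H9 with 10% OADC. The test derivative at 1 to 1/32 of its MIC alone was mixed with the reference drug fixed at 1/2 its MIC. 4 ml samples were inoculated with McFarland 1 suspension and incubated 14 days at 37 °C. MIC is the lowest derivative concentration in combination that inhibited growth in liquid medium.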

[5] = system: Mycobacterium tuberculosis; assay: Potentiation of ethambutol-induced antimycobacterial activity against INH-resistant Mycobacterium tuberculosis Spec.800 harboring InhA promoter mutation assessed as fold decrease in ethambutol MIC at 1/2X MIC incubated for 14 days in presence of ethambutol by MABA method; conditions: time 14 day; summary of the method: as §3
[6] = system: Mycobacterium tuberculosis; assay: Potentiation of rifampcin-induced antimycobacterial activity against INH-resistant Mycobacterium tuberculosis Spec.800 harboring InhA promoter mutation assessed as fold decrease in rifampicin MIC at 1/2X MIC incubated for 14 days in presence of rifampicin by MABA method; conditions: time 14 day; summary of the method: as §3
[7] = system: Mycobacterium tuberculosis; assay: Antitubercular activity against INH-resistant Mycobacterium tuberculosis Spec.800 harboring InhA promoter mutation assessed as fractional inhibitory concentration index in presence of 1/2 x MIC rifampicin incubated for 14 days by MABA method; conditions: time 14 day; summary of the method: as §2
[8] = system: Mycobacterium tuberculosis; assay: Antitubercular activity against INH-resistant Mycobacterium tuberculosis Spec.800 harboring InhA promoter mutation assessed as inhibition of microbial growth incubated for 1 week by MABA method; conditions: time 1 weeks
Summary of the method: (§4)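 Microplate Alamar Blue assay in Middlebrook 7H9 broth with 10% OADC. Inoculum from fresh LJ culture was adjusted to McFarland 1 and diluted 1:20. DMSO stocks were two-fold serially diluted to final 0.125–512 µg/ml, with growth and sterile controls. Plates ran 1 week at 37 °C, then Alamar blue was added for 24 h. MIC is the lowest concentration preventing the blue-to-pink change.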

[9] = system: Mycobacterium tuberculosis; assay: Antitubercular activity against PAS/INH/EMB/RMP-resistant Mycobacterium tuberculosis Spec.210 assessed as inhibition of microbial growth incubated for 1 week by MABA method; conditions: Mycobacterium tuberculosis, 210, 168 h; time 1 weeks; summary of the method: as §4
[10] = system: Mycobacterium tuberculosis; assay: Antitubercular activity against PAS/INH/EMB/RMP-resistant Mycobacterium tuberculosis Spec.210 assessed as reduction in bacterial growth incubated for 14 days in presence of 1/2 x MIC rifampicin by MABA method; conditions: Mycobacterium tuberculosis, 210, 336 h; time 14 day
Summary of the method: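 Checkerboard-style combination in Middlebrook 7H9 broth with 10% OADC. The test derivative was varied from 1 to 1/32 of its MIC, and the reference drug was fixed at 1/2 its own MIC. Single-agent MICs were determined first by MABA. Samples of 4 ml received inoculum at 1 McFarland and were incubated 14 days at 37 °C. The endpoint was the lowest derivative concentration that inhibited growth.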

[11] = system: Mycobacterium tuberculosis; assay: Antitubercular activity against PAS/INH/EMB/RMP-resistant Mycobacterium tuberculosis Spec.210 assessed as rifampicin MIC incubated for 14 days in presence of rifampicin by MABA method; conditions: Mycobacterium tuberculosis, 210, 336 h; time 14 day; summary of the method: as §3
[12] = system: Mycobacterium tuberculosis; assay: Antitubercular activity against INH-resistant Mycobacterium tuberculosis Spec.800 assessed as ethambutol MIC incubated for 14 days in presence of ethambutol by MABA method; conditions: Mycobacterium tuberculosis, 800, 336 h; time 14 day; summary of the method: as §1

Row | SMILES | MIC [1] [µg/mL] | fractional inhibitory concentration index (FICI) [2] | fold change (FC) [3] | MIC [4] [µg/mL] | fold change (FC) [5] | fold change (FC) [6] | fractional inhibitory concentration index (FICI) [7] | MIC [8] [µg/mL] | MIC [9] [µg/mL] | MIC [10] [µg/mL] | MIC [11] [µg/mL] | MIC [12] [µg/mL]
1 | COc1ccc(-n2nnnc2Nc2cccc(Br)c2)cc1 | 0.5 | 0.625 | <=4 | 8 | <=4 | <=4 | 0.75 | 128 | 2 | 0.5 | 8 | 1
2 | COc1ccc(-n2nnnc2Nc2ccc(Br)cc2)cc1 | 0.25 | 0.5 | – | 16 | – | – | 1.125 | 128 | 2 | 1 | 8 | 1
